This passage reports IC50 and fold change (FC) results from ChEMBL document CHEMBL1938254, “Semisynthetic neoboutomellerone derivatives as ubiquitin-proteasome pathway inhibitors” (Bioorg Med Chem, 2012).

A short description of experiment [1]: Inhibition of peptide-glutamyl-peptide-hydrolyzing activity of 20S proteasome in human DLD1 cells transfected with 4Ub-Luc gene using Z-Leu-Leu-Glu-AMC as substrate after 6 hrs by spectrofluorometric analysis. Format: cell-based. To be noted: dld-1. An outline of the steps:
(§1)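 DLD-1 4Ub-Luc cells seeded at 10⁴ cells/well, exposed to compound or solvent for 6 h, then 30 min in reaction buffer (30 mM Tris–HCl pH 7.5, 1 mM ATP). Chymotrypsin-like and PGPH activities read with specific fluorogenic substrates.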

The subject of experiment [2] is DLD-1. In words: Inhibition of 20S proteasome in human DLD1 cells transfected with 4Ub-Luc gene assessed as bioluminescence induction factor at 5 uM after 8 hrs by luciferase reporter gene assay relative to epoxomicin. Format: cell-based. An outline of the steps: (§2)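 Stably transfected DLD-1 cells expressing 4Ub-Luc reporter, cultured in MEM with 5% heat-inactivated serum. Seeded at 10⁴ cells/well and treated with compound or solvent for 8 h. Luciferase activity in lysates read by luminometer. Induction factor = signal of treated over untreated cells, normalised to epoxomicin at 10^-7 M run in parallel (set to 100). IF ≥10 counted active.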
Background: In a reporter assay the amount or activity of a reporter protein is the signal.

Experiment [3] has as its system DLD-1. In words: Inhibition of 20S proteasome activity in human DLD1 cells transfected with 4Ub-Luc gene assessed as bioluminescence induction factor at 10 uM after 8 hrs by luciferase reporter gene assay relative to epoxomicin. The class given is cell-based. An outline of the steps:
as §2

Experiment [4] can be described thus: Cytotoxicity against human WM266.4 cells after 72 hrs by ATPlite assay. Format: functional, cell-based. To be noted: WM 266-4, 72 h. An outline of the steps:
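WM-266-4 metastatic melanoma cells grown in DMEM with 10% fetal calf serum, 2 mM L-glutamine, fungizone and penicillin–streptomycin at 37 °C, 5% CO2. Seeded at 3 × 10⁴ cells/ml, left 24 h, then exposed to increasing compound concentrations for 72 h. Viability read as ATP level (ATPlite). IC50 from nonlinear sigmoidal fit with variable Hill slope; mean of two independent experiments.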
(Cellular ATP, detected with luciferase, serves as a proxy for viable cell number.)

Experiment [5] can be described thus: Inhibition of chymotrypsin-like activity of 20S proteasome in human DLD1 cells transfected with 4Ub-Luc gene using Succinyl-Leu-Leu-Val-Tyr-AMC as substrate after 6 hrs by spectrofluorometric analysis. The class given is cell-based. The following applies: dld-1. An outline of the steps: as §1
In experiment [6] the test system is DLD-1. In words: Inhibition of 20S proteasome in human DLD1 cells transfected with 4Ub-Luc gene assessed as bioluminescence induction factor at 1 uM after 8 hrs by luciferase reporter gene assay relative to epoxomicin. Format: cell-based. An outline of the steps:
as §2

Experiment [7] has as its system DLD-1. Description: Inhibition of 20S proteasome in human DLD1 cells transfected with 4Ub-Luc gene assessed as bioluminescence induction factor at 0.5 uM after 8 hrs by luciferase reporter gene assay relative to epoxomicin. Format: cell-based. An outline of the steps:
as §2

Broadly, the IC50 is the concentration that gives 50% inhibition. A high value points to lower potency.

SMILES strings stand for the structures. “And” between values parts separate entries of the source, which are not always exact repeats. Equal entries are not always repeated.

Take `C=C(C(=O)[C@H](OC(=O)CCl)[C@@H](C)[C@H]1[C@@H](OC(C)=O)C[C@@]2(C)[C@@H]3CC[C@H]4[C@H](C)C(=O)C=C[C@@]45C[C@@]35CC[C@]12C)[C@@H](C)COC(C)=O`: the half-maximal inhibitory concentration (IC50) worked out at 100 µM in experiment [1], 0.66 µM in experiment [4] and 50 µM in experiment [5]. The fold change (FC) in the experiment with DLD-1 [2] stood at 21; with DLD-1 [3], 5; in the experiment on DLD-1 [6] it was 64; in the experiment with DLD-1 [7], 23.

As to `C=C(C(=O)[C@H](O)[C@@H](C)[C@H]1[C@@H](OC(C)=O)C[C@@]2(C)[C@@H]3CC[C@H]4[C@H](C)C(=O)C=C[C@@]45C[C@@]35CC[C@]12C)[C@@H](C)COC(=O)Nc1ccc(N(C)C)cc1`, the IC50 was above 1000 µM in experiment [1], 0.82 µM in experiment [4] and above 1000 µM in experiment [5]. For the same molecule, the fold change (FC) in the experiment on DLD-1 [2] amounted to 47; in the experiment on DLD-1 [3], 34; in the experiment with DLD-1 [6], 51; with DLD-1 [7], 11.

In the case of `C=C(C(=O)[C@H](O)[C@@H](C)[C@H]1[C@@H](OC(C)=O)C[C@@]2(C)[C@@H]3CC[C@H]4[C@H](C)C(=O)C=C[C@@]45C[C@@]35CC[C@]12C)[C@@H](C)COC(C)=O`, the IC50 in experiment [1] worked out at 45 µM; in experiment [4] it was 0.99 µM; in experiment [5], 31 µM. Also, the fold change (FC) in the experiment on DLD-1 [2] was determined as 29; with DLD-1 [3], 6; in the experiment on DLD-1 [6], 26; in the experiment with DLD-1 [7], 1.7.

As to `C=C(C(=O)[C@H](O)[C@@H](C)[C@H]1[C@@H](OC(C)=O)C[C@@]2(C)[C@@H]3CC[C@H]4[C@H](C)C(=O)C=C[C@@]45C[C@@]35CC[C@]12C)[C@@H](C)COC(=O)N1CCN(C)CC1`, the 50% inhibitory concentration (IC50) in experiment [1] stood at 32 µM; in experiment [4], 0.46 µM; in experiment [5], 39 µM.

Turning to `C=C(C(=O)[C@H](OC(=O)CNC(=O)OC(C)(C)C)[C@@H](C)[C@H]1[C@@H](OC(C)=O)C[C@@]2(C)[C@@H]3CC[C@H]4[C@H](C)C(=O)C=C[C@@]45C[C@@]35CC[C@]12C)[C@@H](C)COC(=O)CNC(=O)OC(C)(C)C`, the IC50 in experiment [1] was found to be 38 µM; in experiment [5] it was 21 µM. The fold change (FC) with DLD-1 [2] was 33; with DLD-1 [3], 17; with DLD-1 [6], 47; with DLD-1 [7] it was 4.3.

Regarding `C=C(C(=O)[C@H](OC(C)=O)[C@@H](C)[C@H]1[C@@H](OC(C)=O)C[C@@]2(C)[C@@H]3CC[C@H]4[C@H](C)C(=O)C=C[C@@]45C[C@@]35CC[C@]12C)[C@@H](C)COC(=O)CCC(=O)O`, the values for the IC50 in experiment [1] and in experiment [5] were 37 µM and 25 µM, respectively. Further, the fold change (FC) with DLD-1 [2] is 20 and 15; in the experiment with DLD-1 [3] it was 4.4 and 3.7; in the experiment on DLD-1 [6], 45 and 61; in the experiment with DLD-1 [7] it was 1.4 and 2.

Consider `C=C(C(=O)[C@H](OC(C)=O)[C@@H](C)[C@H]1[C@@H](OC(C)=O)C[C@@]2(C)[C@@H]3CC[C@H]4[C@H](C)C(=O)C=C[C@@]45C[C@@]35CC[C@]12C)[C@@H](C)COC(=O)N1CCN(C)CC1`, for which the IC50 is 16 µM in experiment [1], 0.5 µM in experiment [4] and 13 µM in experiment [5]. For the same molecule, the fold change (FC) with DLD-1 [2] amounted to 4.2; with DLD-1 [3], 1; in the experiment with DLD-1 [6] it was 68; in the experiment on DLD-1 [7], 8.

For the molecule `C=C(C(=O)[C@H](OC(C)=O)[C@@H](C)[C@H]1[C@@H](OC(C)=O)C[C@@]2(C)[C@@H]3CC[C@H]4[C@H](C)C(=O)C=C[C@@]45C[C@@]35CC[C@]12C)[C@@H](C)COC(=O)Nc1ccccc1`, the IC50 was above 1000 µM in experiment [1], 0.19 µM in experiment [4] and above 1000 µM in experiment [5]. Also, the fold change (FC) stood at 60 in the experiment on DLD-1 [2], 42 in the experiment on DLD-1 [6] and 6.4 in the experiment with DLD-1 [7].

As for `C=C(C(=O)[C@H](OC(C)=O)[C@@H](C)[C@H]1[C@@H](OC(C)=O)C[C@@]2(C)[C@@H]3CC[C@H]4[C@H](C)C(=O)C=C[C@@]45C[C@@]35CC[C@]12C)[C@@H](C)COC(=O)CCN(CC)CC`, the half-inhibitory concentration (IC50) in experiment [1] is 9.4 µM; in experiment [5], 10 µM. The fold change (FC) in the experiment with DLD-1 [2] turned out to be 11; in the experiment with DLD-1 [3], 2.7; with DLD-1 [6], 26; in the experiment with DLD-1 [7], 1.5.

In the case of `C=C(C(=O)[C@H](OC(=O)CCC(=O)O)[C@@H](C)[C@H]1[C@@H](OC(C)=O)C[C@@]2(C)[C@@H]3CC[C@H]4[C@H](C)C(=O)C=C[C@@]45C[C@@]35CC[C@]12C)[C@@H](C)COC(C)=O`, the half-inhibitory concentration (IC50) in experiment [1] was 10 µM; in experiment [5] it was 12 µM. Besides, the fold change (FC) in the experiment with DLD-1 [2] came out at 16; in the experiment on DLD-1 [3], 3; in the experiment on DLD-1 [6], 69; in the experiment on DLD-1 [7], 2.

`C=C(C(=O)[C@H](OC(C)=O)[C@@H](C)[C@H]1[C@@H](OC(C)=O)C[C@@]2(C)[C@@H]3CC[C@H]4[C@H](C)C(=O)C=C[C@@]45C[C@@]35CC[C@]12C)[C@@H](C)COC(C)=O`: the IC50 in experiment [1] is 43 µM; in experiment [4] it was 1.5 µM; in experiment [5] it was 35 µM. For the same molecule, the fold change (FC) worked out at 48 in the experiment with DLD-1 [2], 11 in the experiment on DLD-1 [6] and 1.1 with DLD-1 [7].

Take `C=CCOC[C@H](C)C(=C)C(=O)[C@H](O)[C@@H](C)[C@H]1[C@@H](OC(C)=O)C[C@@]2(C)[C@@H]3CC[C@H]4[C@H](C)C(=O)C=C[C@@]45C[C@@]35CC[C@]12C`: the fold change (FC) was 13 with DLD-1 [2], 1.5 in the experiment on DLD-1 [3], 49 with DLD-1 [6] and 3.7 with DLD-1 [7]. In experiment [4], this molecule showed an IC50 of 0.78 µM.

On to `C=C(C(=O)[C@H](O)[C@@H](C)[C@H]1[C@@H](OC(C)=O)C[C@@]2(C)[C@@H]3CC[C@H]4[C@H](C)C(=O)C=C[C@@]45C[C@@]35CC[C@]12C)[C@@H](C)CO`, for which the half-maximal inhibitory concentration (IC50) in experiment [1] worked out at 51 µM; in experiment [4], 1.6 µM; in experiment [5] it was 42 µM. In addition, the fold change (FC) with DLD-1 [2] was determined as 28; with DLD-1 [3], 2.9; in the experiment with DLD-1 [6], 45; in the experiment on DLD-1 [7] it was 1.4.

Regarding `C=C(C(=O)[C@H](OC(=O)CNC(=O)OC(C)(C)C)[C@@H](C)[C@H]1[C@@H](OC(C)=O)C[C@@]2(C)[C@@H]3CC[C@H]4[C@H](C)C(=O)C=C[C@@]45C[C@@]35CC[C@]12C)[C@@H](C)COC(C)=O`, the IC50 in experiment [1] was found to be 23 µM; in experiment [4] it was 1 µM; in experiment [5] it was 17 µM. In addition, the fold change (FC) came to 3.4 in the experiment on DLD-1 [2], 1.6 in the experiment on DLD-1 [3], 69 in the experiment on DLD-1 [6] and 76 with DLD-1 [7].

In the case of `C=C(C(=O)[C@H](O)[C@@H](C)[C@H]1[C@@H](OC(C)=O)C[C@@]2(C)[C@@H]3CC[C@H]4[C@H](C)C(=O)C=C[C@@]45C[C@@]35CC[C@]12C)[C@@H](C)COC(=O)CCC(=O)O`, the half-inhibitory concentration (IC50) in experiment [1] turned out to be 47 µM; in experiment [5], 61 µM. The fold change (FC) was 11 and 18 in the experiment with DLD-1 [2]; 3.5 and 5 in the experiment with DLD-1 [3]; 62 and 46 in the experiment with DLD-1 [6]; 6 and 2.6 in the experiment with DLD-1 [7].

With `C=C(C(=O)[C@H](OC(C)=O)[C@@H](C)[C@H]1[C@@H](OC(C)=O)C[C@@]2(C)[C@@H]3CC[C@H]4[C@H](C)C(=O)C=C[C@@]45C[C@@]35CC[C@]12C)[C@@H](C)CO` [NEOBOUTOMELLERONE], the IC50 in experiment [1] was 23 µM; in experiment [4], 2.8 µM; in experiment [5] it was 16 µM. For the same molecule, the fold change (FC) with DLD-1 [2] is 37; in the experiment on DLD-1 [3], 4.4; in the experiment on DLD-1 [6], 48; with DLD-1 [7], 2.1.

For `C=C(C(=O)[C@H](OC(C)=O)[C@@H](C)[C@H]1[C@@H](OC(C)=O)C[C@@]2(C)[C@@H]3CC[C@H]4[C@H](C)C(=O)C=C[C@@]45C[C@@]35CC[C@]12C)[C@@H](C)COC(=O)Nc1ccc(N(C)C)cc1`, the IC50 in experiment [1] was above 1000 µM; in experiment [4], 0.96 µM; in experiment [5] it was above 1000 µM. The fold change (FC) in the experiment with DLD-1 [2] is 63; with DLD-1 [3], 60; in the experiment on DLD-1 [6], 51; with DLD-1 [7], 19.

Consider `C=C(C(=O)[C@H](OC(C)=O)[C@@H](C)[C@H]1[C@@H](OC(C)=O)C[C@@]2(C)[C@@H]3CC[C@H]4[C@H](C)C(=O)C=C[C@@]45C[C@@]35CC[C@]12C)[C@@H](C)COP(=O)(OCC)OCC`, for which the IC50 is 91 µM in experiment [1] and 19 µM in experiment [5]. Also, the fold change (FC) in the experiment on DLD-1 [2] was determined as 16; with DLD-1 [3] it was 2; in the experiment with DLD-1 [6] it was 43; in the experiment on DLD-1 [7] it was 3.
